Data taken from ChEMBL document CHEMBL1255364, “Delayed development of linezolid resistance in Staphylococcus aureus following exposure to low levels of antimicrobial agents” (2008).
Converted amounts (≈) assume the structure as drawn. The source made the active and inactive calls. The calls are words filed in the database; no cut-off is given here.

How the values were obtained:
Staphylococcus aureus [1] = experiment: Suppression of drug resistance development in recA-deficient Staphylococcus aureus KB103 assessed as prolonged length of subculture to develop Linezolid resistance at 4 times MIC and 0.25 times IC50 after 20 days; type: functional, organism-based
How it was run: (§1)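 Stationary-phase MHB cultures were exposed for 6 h to linezolid at 4× MIC, with secondary agent(s) at 0.25× IC50. IC50 was the concentration halving growth rate by culture absorbance. A 5 μl aliquot was transferred to fresh drug-free medium and the cycle repeated. […] Four runs were done, with days to resistance averaged to the nearest day.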

Staphylococcus aureus [2] = experiment: Suppression of drug resistance development in Staphylococcus aureus isolate EMRAS-15 assessed as prolonged length of subculture to develop Linezolid resistance at 4 times MIC and 0.25 times IC50 after 25 days; type: functional, organism-based; how it was run: as §1
Staphylococcus aureus [3] = experiment: Suppression of drug resistance development in Staphylococcus aureus RN4220 assessed as prolonged length of subculture to develop Linezolid resistance at 4 times MIC and 0.25 times IC50 after 25 days; type: functional, organism-based; how it was run: as §1
Staphylococcus aureus [4] = experiment: Suppression of resistance related recombination in Staphylococcus aureus RN4220 at 0.25 times IC50 at 42 degC
Staphylococcus aureus [5] = experiment: Suppression of drug resistance development in Staphylococcus aureus RN4220 assessed as assessed as prolonged length of subculture to develop Linezolid resistance at 0.25 times IC50
Staphylococcus aureus [6] = experiment: Suppression of drug resistance development in LZD intermediate-resistant Staphylococcus aureus KM183 assessed as prolonged length of subculture to develop Linezolid resistance at 4 times MIC and 0.25 times IC50 after 8 days; type: functional, organism-based; how it was run: as §1
Staphylococcus aureus [7] = experiment: Antibacterial activity against Staphylococcus aureus KM187 after 18 to 24 hrs by broth microdilution method selected after 16 ug/ml drug exposure for 6 hrs by culture absorbance method; type: functional
How it was run: (§2)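 Broth microdilution in Mueller-Hinton broth per BSAC guidelines. MIC read as the lowest concentration completely inhibiting visible growth after 18 to 24 h at 37°C. Strains were linezolid-selected derivatives recovered from repeated 6-h linezolid exposure cycles.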

Staphylococcus aureus [8] = experiment: Antibacterial activity against Staphylococcus aureus KM183 after 18 to 24 hrs by broth microdilution method selected after 16 ug/ml drug exposure for 6 hrs by culture absorbance method; type: functional; how it was run: as §2
Staphylococcus aureus [9] = experiment: Antibacterial activity against Staphylococcus aureus KM53 after 18 to 24 hrs by broth microdilution method selected after 16 ug/ml drug exposure for 6 hrs by culture absorbance method; type: functional; how it was run: as §2
Staphylococcus aureus [10] = experiment: Antibacterial activity against Staphylococcus aureus KM52 after 18 to 24 hrs by broth microdilution method selected after 16 ug/ml drug exposure for 6 hrs by culture absorbance method; type: functional; how it was run: as §2
Staphylococcus aureus [11] = experiment: Antibacterial activity against Staphylococcus aureus KM51 after 18 to 24 hrs by broth microdilution method selected after 16 ug/ml drug exposure for 6 hrs by culture absorbance method; type: functional; how it was run: as §2
Staphylococcus aureus [12] = experiment: Antibacterial activity against Staphylococcus aureus KM50 after 18 to 24 hrs by broth microdilution method selected after 16 ug/ml drug exposure for 6 hrs by culture absorbance method; type: functional; how it was run: as §2
Staphylococcus aureus [13] = experiment: Suppression of drug resistance development in Staphylococcus aureus RN4220 assessed as assessed as prolonged length of subculture to develop Linezolid resistance at 0.25 times MIC; type: functional

`CC(=O)O[C@H]1C[C@@]2(C)[C@@H](C[C@@H](O)[C@H]3[C@@]4(C)CC[C@@H](O)[C@@H](C)[C@@H]4CC[C@@]32C)/C1=C(\CCC=C(C)C)C(=O)O` was tested. Which Activity (Staphylococcus aureus [1]) did it give?
The Activity was “Active”.

And the Activity (Staphylococcus aureus [2])?
Its Activity is “Active”.

What about the Activity (Staphylococcus aureus [3]) of the same compound?
The Activity was “Active”.

What about the inhibition (Staphylococcus aureus [4]) of the same compound?
Its inhibition is “Active”.

Which Activity (Staphylococcus aureus [1]) does the source give for `CO[C@H]1/C=C/O[C@@]2(C)Oc3c(C)c(O)c4c(O)c(c(/C=N/N5CCN(C)CC5)c(O)c4c3C2=O)NC(=O)/C(C)=C\C=C\[C@H](C)[C@H](O)[C@@H](C)[C@@H](O)[C@@H](C)[C@H](OC(C)=O)[C@@H]1C` here?
The Activity was “Active”.

What about the Activity (Staphylococcus aureus [3]) of the same compound?
The Activity was “Active”.

And the inhibition (Staphylococcus aureus [4])?
The inhibition was “Active”.

How did the Time (Staphylococcus aureus [5]) turn out when `O=C(O)c1cn(C2CC2)c2cc(N3CCNCC3)c(F)cc2c1=O` [CIPROFLOXACIN] was run?
Its Time is 14 days.

`CC(=O)NC[C@H]1CN(c2ccc(N3CCOCC3)c(F)c2)C(=O)O1` [LINEZOLID] was tested. Which Activity (Staphylococcus aureus [6]) did it give?
Its Activity is “Active”.

And the Activity (Staphylococcus aureus [1])?
Its Activity is “Active”.

What about the MIC (Staphylococcus aureus [7]) of the same compound?
Its MIC is 32 µg/mL (≈ 94.9 µM).

What about the MIC (Staphylococcus aureus [8]) of the same compound?
The MIC was 16 µg/mL (≈ 47.4 µM).

And the MIC (Staphylococcus aureus [9])?
The MIC was 32 µg/mL (≈ 94.9 µM).

And the MIC (Staphylococcus aureus [10])?
The MIC was 32 µg/mL (≈ 94.9 µM).

What about the MIC (Staphylococcus aureus [11]) of the same compound?
Its MIC is 32 µg/mL (≈ 94.9 µM).

And the MIC (Staphylococcus aureus [12])?
Its MIC is 32 µg/mL (≈ 94.9 µM).

`CO[C@@H]1[C@@H](OC(N)=O)[C@@H](O)[C@H](Oc2ccc3c(O)c(NC(=O)c4ccc(O)c(CC=C(C)C)c4)c(=O)oc3c2C)OC1(C)C` [NOVOBIOCIN] was tested. Which Time (Staphylococcus aureus [5]) did it give?
Its Time is 14 days.

`CN(C)[C@@H]1C(O)=C(C(N)=O)C(=O)[C@@]2(O)C(O)=C3C(=O)c4c(O)cccc4[C@@](C)(O)[C@H]3C[C@@H]12` [TETRACYCLINE] was tested. Which Time (Staphylococcus aureus [5]) did it give?
Its Time is 14 days.

With GENTAMICIN as the compound, how does the TIME (Staphylococcus aureus [13]) read?
The TIME was 336 h.
